The source made the active and inactive calls. The rule behind the calls is not given here.
Columns and labels:
[1] = system: KB; experiment: Cell cycle arrest in human KB cells assessed as accumulation at G2/M phase at 1 uM after 96 hrs by propidium iodide staining-based flow cytometry (reference value: 13.2%); type: functional
[2] = system: KB; experiment: Cell cycle arrest in human KB cells assessed as accumulation at S phase at 1 uM after 96 hrs by propidium iodide staining-based flow cytometry (reference value: 15.9%); type: functional
[3] = system: KB; experiment: Cell cycle arrest in human KB cells assessed as accumulation at G1/G0 phase at 1 uM after 96 hrs by propidium iodide staining-based flow cytometry (reference value: 67.4%); type: functional
[4] = system: KB; experiment: Cytotoxicity against human KB cells expressing human RFC/FRalpha/PCFT after 96 hrs by CellTitre-Blue fluorescence assay in presence of adenosine; type: functional, cell-based
In short: (§1)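 KB cells were grown in FF-RPMI with DFBS and 2 nM LCV, exposed to antifolate (0–1 μM) for 96 h at 37 °C, and read by CellTiter-Blue fluorescence. IC50 was taken from dose–response curves relative to untreated cells. Protection arms added adenosine 60 μM, thymidine 10 μM, AICA 320 μM, or folic acid 200 nM. Means of 3–10 experiments.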

[5] = system: KB; experiment: Cytotoxicity against human KB cells expressing human RFC/FRalpha/PCFT after 96 hrs by CellTitre-Blue fluorescence assay in presence of folic acid; type: functional, cell-based; in short: as §1
[6] = system: KB; experiment: Cytotoxicity against human KB cells expressing human RFC/FRalpha/PCFT after 96 hrs by CellTitre-Blue fluorescence assay; type: functional, cell-based; in short: as §1
[7] = system: R2; experiment: Cytotoxicity against chinese hamster R2 cells expressing human PCFT4 after 96 hrs by CellTitre-Blue fluorescence assay; type: functional, cell-based, Cricetulus griseus; details: R2, 96 h
[8] = Cytotoxicity against chinese hamster RT16 cells expressing human FRalpha after 96 hrs by CellTitre-Blue fluorescence assay in presence of folic acid; type: functional, cell-based; details: Cricetulus griseus, RT16, 96 h
In short: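 CHO sublines were grown in FF-RPMI/DFBS; transfectants were maintained with G418. Cells were exposed to antifolate (0–1 μM) for 96 h at 37 °C with 2 nM LCV (RT16) or 25 nM LCV (R2/PCFT4). PC43-10 cells were grown in standard RPMI1640/DFBS instead. FRα specificity was tested by adding 200 nM folic acid. Viable cells were read by CellTiter-Blue fluorescence (ex 560/em 590), and IC50 was taken from dose–response curves; means of 3–10 experiments.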

[9] = (§2) Inhibition of GARFTase in human KB cells assessed as incorporation of [14C]-glycine into [14C]-formyl GAR incubated 30 mins prior to [14C]-glycine addition measured after 16 hrs by radiometric assay in presence of azaserin; type: cell-based
In short: (§3)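 KB cells were preincubated 1 h in folate- and glutamine-free medium with 2 nM LCV and a range of drug concentrations. Azaserine (4 μM final) was added for 30 min, then 2 mM glutamine and [14C(U)]glycine (0.1 mCi/L) for 16 h at 37 °C. TCA extracts were ether-washed and run on AG1×8 anion exchange. [14C]formyl GAR was measured per mg protein, and IC50 was set against DMSO controls; three experiments.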

[10] = system: KB; experiment: as §2; type: cell-based; in short: as §3
[11] = system: KB; experiment: Induction of apoptosis in human KB cells assessed as viable cells at 1 uM after 96 hrs by Annexin V-FITC/7-AAD staining-based flow cytometry (RVB = 89.6%); type: functional; details: read-out: Activity
[12] = system: KB; experiment: Induction of apoptosis in human KB cells assessed as necrotic cells at 1 uM after 96 hrs by Annexin V-FITC/7-AAD staining-based flow cytometry (RVB = 7.80%); type: functional
[13] = system: KB; experiment: Induction of apoptosis in human KB cells assessed as early apoptotic cells at 1 uM after 96 hrs by Annexin V-FITC/7-AAD staining-based flow cytometry (reference value: 0.485%); type: functional

With Nc1nc2[nH]cc(CCCCc3ccc(C(=O)N[C@@H](CCC(=O)O)C(=O)O)cc3)c2c(=O)[nH]1 the Activity [1] was 2.3%, the Activity [2] was 48.2% and the Activity [3] was 12.9%. The Activity [4] was “inactive”, the IC50 [5] was 700 nM and the IC50 [6] was 12.7 nM. The IC50 [7] was 840 nM, the IC50 [8] was > 1000 nM and the IC50 [9] was 29.7 nM. The inhibition [10] was “Dose-dependent effect”, the viability at 1 µM [11] was 39% and the Activity [12] was 0.456%. It also gave an Activity [13] of 33.8%.

Source: ChEMBL document CHEMBL3102834, “Discovery of 5-substituted pyrrolo[2,3-d]pyrimidine antifolates as dual-acting inhibitors of glycinamide ribonucleotide formyltransferase and 5-aminoimidazole-4-carboxamide ribonucleotide formyltransferase in de novo purine nucleotide biosynthesis: implications of inhibiting …” (J Med Chem, 2013)
